Drawing on ChEMBL document CHEMBL1152262, “New cyclic somatostatin analogues containing a pyrazinone ring: importance of Tyr for antiproliferative activity” (2008), this text covers Activity for eight compounds.

Common to all, as to format: functional
In experiment [1] the test system is SW480. Kind of experiment: Antiproliferative activity against human SW480 cells at 10 uM by MTT assay. The essentials: (§1)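 MTT read-out of proliferation in A431 (human epithelial tumour) and SW480 (human colon carcinoma) cells, both described as expressing SSTRs. Each analogue was tested at […]. TT-232 and cycloheximide were run as positive controls.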
Background: Tetrazolium assays rely on reduction of a dye to a coloured formazan, in cell work by metabolically active cells.

Experiment [2] relates to SW480. Kind of experiment: Antiproliferative activity against human SW480 cells at 50 uM by MTT assay. The gist of the method:
as §1

Experiment [3] has as its system A-431. Kind of experiment: Antiproliferative activity against human A431 cells at 25 uM by MTT assay. The essentials:
as §1

The test system of experiment [4] is A-431. Nature of the experiment: Antiproliferative activity against human A431 cells at 10 uM by MTT assay. The gist of the method:
as §1

Experiment [5] concerns A-431. Kind of experiment: Antiproliferative activity against human A431 cells at 50 uM by MTT assay. The essentials: as §1
For experiment [6], the system named is SW480. Kind of experiment: Antiproliferative activity against human SW480 cells at 25 uM by MTT assay. The essentials:
as §1

Where a SMILES comes first, the peptide text is derived from it. Bridges are numbered along the chain shown (N, C = ends). [ ]: non-standard residue; d: D form.

`Cc1cc(O)cc(C)c1C[C@@H]1NC(=O)CCc2nc(C)c([nH]c2=O)CCCCNC(=O)[C@H](CCCCN)NC(=O)[C@@H](Cc2c[nH]c3ccccc23)NC1=O`: the Activity with SW480 [1] was 2%; with SW480 [2], 7%; in the experiment with A-431 [3], 0%; in the experiment on A-431 [4] it was 0%; in the experiment with A-431 [5] it was 0%; in the experiment with SW480 [6] it was 11%.
`Cc1nc2c(=O)[nH]c1CCCCNC(=O)[C@H](CCCCN)NC(=O)[C@@H](Cc1c[nH]c3ccccc13)NC(=O)[C@H](Cc1ccc(O)cc1)NC(=O)CC2`: the Activity is on record as 35% with SW480 [1]; 35% in the experiment on SW480 [2]; 42% in the experiment on A-431 [3]; 28% in the experiment with A-431 [4]; 58% in the experiment with A-431 [5]; 31% in the experiment with SW480 [6].
With `Cc1nc2c(=O)[nH]c1CCC(=O)N[C@@H](Cc1ccccc1)C(=O)N[C@H](Cc1c[nH]c3ccccc13)C(=O)N[C@@H](CCCCN)C(=O)NCCCC2`, the Activity in the experiment on SW480 [1] is on record as 0%; in the experiment with SW480 [2], 0%; in the experiment on A-431 [3], 28%; with A-431 [4] it was 31%; in the experiment with A-431 [5], 25%; in the experiment on SW480 [6], 7%.
Take `Cc1nc2c(=O)[nH]c1CCC(=O)N[C@@H](Cc1ccc(O)cc1)C(=O)N[C@H](Cc1c[nH]c3ccccc13)C(=O)N[C@@H](CCCCN)C(=O)NCCCC2`: the Activity with SW480 [1] was 24%; with SW480 [2] it was 7%; in the experiment with A-431 [3], 36%; in the experiment with A-431 [4] it was 19%; with A-431 [5] it was 56%; in the experiment with SW480 [6], 23%.
For `Cc1nc2c(=O)[nH]c1CCCCNC(=O)[C@H](CCCCN)NC(=O)[C@@H](Cc1c[nH]c3ccccc13)NC(=O)[C@H](Cc1ccccc1)NC(=O)CC2`, the Activity is listed as 2% in the experiment with SW480 [1]; 4% in the experiment with SW480 [2]; 0% in the experiment on A-431 [3]; 0% in the experiment with A-431 [4]; 0% in the experiment on A-431 [5]; 4% with SW480 [6].
On to `Cc1cc(O)cc(C)c1C[C@@H]1NC(=O)CCc2[nH]c(=O)c(nc2C)CCCCNC(=O)[C@H](CCCCN)NC(=O)[C@@H](Cc2c[nH]c3ccccc23)NC1=O`, for which the Activity with SW480 [1] came out at 8%; in the experiment with SW480 [2], 14%; in the experiment with A-431 [3], 0%; in the experiment with A-431 [4] it was 0%; with A-431 [5], 0%; in the experiment on SW480 [6], 16%.
`C[C@@H]1C[C@@H]([C@H](O)CC2CC(=O)NC(=O)C2)C(=O)[C@@H](C)C1` [CYCLOHEXIMIDE]: the Activity with SW480 [1] worked out at 68%; with SW480 [2] it was 92%; in the experiment on A-431 [3] it was 70%; in the experiment with A-431 [4], 40%; with A-431 [5] it was 80%; with SW480 [6], 85%.
In the case of `C[C@@H](O)[C@H](NC(=O)[C@@H]1CSSC[C@H](NC(=O)[C@H](N)Cc2ccccc2)C(=O)N[C@@H](Cc2ccc(O)cc2)C(=O)N[C@H](Cc2c[nH]c3ccccc23)C(=O)N[C@@H](CCCCN)C(=O)N1)C(N)=O` [TT-232] (H-[dF]CY[dW]KCT-NH2; disulfide 2-6), the Activity worked out at 13% in the experiment with SW480 [1]; 88% in the experiment on SW480 [2]; 60% in the experiment on A-431 [3]; 50% with A-431 [4]; 80% in the experiment with A-431 [5]; 47% in the experiment on SW480 [6].
